Only some compounds are listed: those with a hit (about 9.2% of all), similar ones and a draw of the others.
Lmaj promast: inhibitors of Leishmania major promastigote growth. AID 1063. Leishmania major promastigotes, resazurin fluorescence viability. actives 9% (n = 200,000). inhibition, % at 10 µM; in the data active means inhibition above about 50%;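 further: promastigotes grown with compound for 44 hours at 28 °C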
HCT116 PTEN-null: growth suppressors of cells with PTEN tumor suppressor deletion. HCT116 PTEN-null viability, CellTiter-Glo, 60 h; active compounds read low. viability, % at 10 µM. actives 1.2% (n = 140,000);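 active means viability at or below a set limit, 4 SD under the median of all tested compounds, cut at about 3.7% in these data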;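 further: PTEN knockout HCT116 line with beta catenin targeted HCT116 as companion control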
Dynein cargo inh: dynein cargo transport inhibition | AID 1381 | actives 0.47% (n = 220,000) | 3617.4 mouse cells, GR-EGFP nuclear translocation imaging; test concentration mostly 20 µM; stimulated with dexamethasone, 1 µM; active compounds read low | z-score, hits read low;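 active means plate z-score of nuclear minus cytoplasmic receptor signal below a set negative limit, without overly bright fluorescence or cell loss, cut at about -3.5 in these data, passing the limit was not always enough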;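 further: z-score of nuclear minus cytoplasmic ring GR-EGFP intensity difference per well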
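Buffer or medium – tet-free medium with charcoal-stripped serum · Signal – automated 10x imaging of fixed Hoechst-stained cells · Also added – dexamethasone agonist, 1.0 µM final, for 30 min · Incubation – induction 48 h, compound 1 h, agonist 30 min · Read-out – GR-EGFP nuclear translocation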
Autophagy HCS: autophagy modulation, high-content screen | MEF GFP-LC3 puncta imaging; test concentration mostly 10 µM | calls only at 10 µM (by protocol) | actives 0.98% (n = 190,000) | AID 463193;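 active means percentage of spot-positive cells more than 3 SD above its plate mean, without a fluorescence outlier flag or 80% toxicity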;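 further: spot-positive cell cutoff set from DMSO-treated cells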
bCat KO growth: beta-catenin-lacking colon tumor cell growth suppression; actives 1.5% (n = 140,000); viability, % at 10 µM; AID 818; HCT116 beta-catenin knockout viability, CellTiter-Glo, 60 h; active compounds read low;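 active means viability at or under a set limit, the compound median less 4 SD, cut at about 6% in these data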;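 further: 0% = Hyamine 1622 control at 20 µM and 100% = untreated cell control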
The depositor's hits bear a star.

O=C(NCCCN1CCCC1)C1CCN(C(=O)c2cc3sccc3n2Cc2ccc(F)cc2)CC1 was read as Lmaj promast 93*, HCT116 PTEN-null 72, Dynein cargo inh -0.67, Autophagy HCS inactive and bCat KO growth 70.
`c1ccc(-c2ccccc2OCCN2CCOCC2)cc1` gave Lmaj promast 0, HCT116 PTEN-null 98, Dynein cargo inh 0.69, Autophagy HCS inactive and bCat KO growth 87.
Cc1cc(NCCO)c2cc(O)ccc2n1 was read as Lmaj promast 10, HCT116 PTEN-null 111, Dynein cargo inh -0.23, Autophagy HCS inactive and bCat KO growth 90.
`Cc1nonc1C(=O)N/N=C/c1ccc(O)cc1O` gave Lmaj promast 98*, Dynein cargo inh 0.095 and Autophagy HCS inactive.
For COc1ccc(-c2cc(CNC(=O)CCl)on2)cc1 the results were Lmaj promast 66*, HCT116 PTEN-null 14, Dynein cargo inh -0.73, Autophagy HCS inactive and bCat KO growth 11.
For CCC(C)NCC(O)(c1ccc(Cl)cc1)c1ccc(Cl)cc1 (stereo not given) the results were Lmaj promast 24, Dynein cargo inh -0.58 and Autophagy HCS inactive.
`CCOC(=O)c1c(NC(=O)CSc2nnc3c(n2)[nH]c2ccc(F)cc23)sc(C(C)=O)c1C` gave Lmaj promast 1, HCT116 PTEN-null 78, Dynein cargo inh 0.12, Autophagy HCS inactive and bCat KO growth 103.
For Cn1cc(CN2CCCC(C(=O)c3cc(F)ccc3F)C2)c2ccccc21 (stereo not given) the results were Lmaj promast 88*, Dynein cargo inh -0.43 and Autophagy HCS inactive.
`Cc1ccc(S(=O)(=O)Nc2cc(Cl)c(O)cc2C)cc1` gave Lmaj promast -1, HCT116 PTEN-null 79, Dynein cargo inh -0.88, Autophagy HCS inactive and bCat KO growth 82.
`O=C(NN1C(=O)C2C3C=CC([C@@H]2C1=O)C31CC1)c1ccccc1` (stereo not given in full) gave Dynein cargo inh -0.11.
For Cc1cccc(-n2cc(-c3ccccc3)c3c(=O)[nH]cnc32)c1 the results were Lmaj promast 18, HCT116 PTEN-null 71, Dynein cargo inh -0.59, Autophagy HCS inactive and bCat KO growth 80.
For O=C(CN1CCCCCC1)N/N=C/c1cccs1 the results were Lmaj promast -5, HCT116 PTEN-null 94, Dynein cargo inh -0.0035, Autophagy HCS inactive and bCat KO growth 96.
CC(=O)Oc1ccccc1C1=NN(C(=O)/C=C/c2ccccc2)C(c2ccccc2)C1 (stereo not given) was read as Lmaj promast 19, HCT116 PTEN-null 45, Dynein cargo inh -1.1, Autophagy HCS inactive and bCat KO growth 49.
`CC(C)(C)[C@H]1C=C(C(=O)NC2CC2)O[C@@H](OCc2ccc(CO)cc2)C1` gave Lmaj promast 23, Dynein cargo inh 1.9 and Autophagy HCS inactive.
CN1CCN(CC(O)COc2ccc(OCC(O)CN3CCN(C)CC3)cc2)CC1 (stereo not given) was read as Lmaj promast 0, HCT116 PTEN-null 100, Dynein cargo inh -0.48, Autophagy HCS inactive and bCat KO growth 100.
Screening COc1cccc(OCCCN2CCN(S(=O)(=O)c3ccc(NC(C)=O)cc3)CC2)c1 returned Lmaj promast 68*, HCT116 PTEN-null 66, Dynein cargo inh -0.072, Autophagy HCS inactive and bCat KO growth 63.
For CC1CC(C)CN(c2cc3c(cc2[N+](=O)[O-])C(=O)N(c2ccccc2)C3=O)C1 (stereo not given) the results were Lmaj promast 85*, HCT116 PTEN-null 103, Dynein cargo inh 2.4, Autophagy HCS inactive and bCat KO growth 82.
COc1ccc(-n2c(COc3ccccc3)nnc2SCc2ccc(C#N)cc2)cc1 was read as Lmaj promast 100*, HCT116 PTEN-null 53, Dynein cargo inh 0.34, Autophagy HCS inactive and bCat KO growth 45.
`O=C(Nc1ccccc1)c1ccc2snnc2c1` gave Lmaj promast 77*, Dynein cargo inh -0.12 and Autophagy HCS inactive.
Screening Cc1cc(Br)cc2c(C(=O)Nc3c(C)n(C)n(-c4ccccc4)c3=O)cc(-c3cccs3)nc12 returned Lmaj promast 69*, HCT116 PTEN-null 60, Dynein cargo inh 1.1, Autophagy HCS inactive and bCat KO growth 55.
Screening COc1ccc(C2CC(c3ccccc3)=NN2C(=O)CN2CCN(Cc3ccccc3)CC2)cc1 (stereo not given) returned Lmaj promast 54*, Dynein cargo inh 0.48 and Autophagy HCS inactive.
Screening CCOC(=O)CN1C(c2ccc(O)cc2)Nc2ccc(Br)cc2C1c1ccccc1 (stereo not given) returned Lmaj promast 13, HCT116 PTEN-null 77, Dynein cargo inh 1.9, Autophagy HCS inactive and bCat KO growth 73.
For COc1ccc(CC(=O)O/N=C(\N)Cc2cccc3ccccc23)cc1OC the results were Lmaj promast 4, HCT116 PTEN-null 77, Dynein cargo inh -1.1, Autophagy HCS inactive and bCat KO growth 78.
Cc1ccc(-c2nnc(Nc3ccc4c(c3)OCO4)c3ccccc23)cc1S(=O)(=O)NCCO was read as Lmaj promast 77*, HCT116 PTEN-null 58, Dynein cargo inh 0.56, Autophagy HCS inactive and bCat KO growth 65.
Cc1c(C#N)c(NC(=O)CCl)n(Cc2ccc(F)cc2)c1C was read as Lmaj promast 92*, Dynein cargo inh -1.8 and Autophagy HCS inactive.
CCOc1ccccc1C1CC(=O)Nc2cc3c(cc21)OCCO3 (stereo not given) was read as Lmaj promast 17, HCT116 PTEN-null 16, Dynein cargo inh -0.096, Autophagy HCS inactive and bCat KO growth 17.
Screening Cc1cc(C)c2nc(NC(=O)[C@@H](NC(=O)c3cccc(S(=O)(=O)N4CCOCC4)c3)C(C)C)sc2c1 returned Lmaj promast 97*, HCT116 PTEN-null 62, Dynein cargo inh -0.56, Autophagy HCS inactive and bCat KO growth 66.
Screening CC(=O)Nc1ccc(N(CC(O)Cn2c3ccccc3c3ccccc32)S(=O)(=O)c2ccc(C)cc2)cc1 (stereo not given) returned Lmaj promast 62*, HCT116 PTEN-null 31, Dynein cargo inh -0.22, Autophagy HCS inactive and bCat KO growth 43.
Screening CCc1cc(=O)[nH]c(SCCC(F)=C(F)F)n1 returned Lmaj promast -1, Dynein cargo inh -0.31 and Autophagy HCS inactive.
`CCn1c(C)[n+](Cc2ccccc2)c2ccc(Cl)cc21` gave Lmaj promast 9, Dynein cargo inh -0.61 and Autophagy HCS inactive.
`COc1ccc(/C=N/NC(=O)c2sccc2OCc2ccc(F)cc2)cc1OC` gave Lmaj promast 5, HCT116 PTEN-null 71, Dynein cargo inh 0.13, Autophagy HCS inactive and bCat KO growth 91.
`CCn1c(Cc2ccccc2)nnc1SCc1ccc([N+](=O)[O-])cc1` gave Lmaj promast -3, HCT116 PTEN-null 85, Dynein cargo inh 0.59, Autophagy HCS inactive and bCat KO growth 81.
Cc1ccc(C(C(=O)NCc2ccco2)N(C(=O)CNC(=O)c2cccs2)c2c(C)cccc2C)cc1 (stereo not given) was read as Lmaj promast 10, HCT116 PTEN-null 100, Dynein cargo inh 0.12, Autophagy HCS inactive and bCat KO growth 10.
Cc1ccc(SCCNC(=O)c2ccccc2)cc1 was read as Lmaj promast 0, HCT116 PTEN-null 89, Dynein cargo inh -0.57, Autophagy HCS inactive and bCat KO growth 77.

Source: PubChem (several laboratories)
